According to article PMC10251802 (Journal of Enzyme Inhibition and Medicinal Chemistry, 2023):
Values joined by “and” are separate entries in the source; they are usually repeats but may differ in a detail not shown here. Identical values can stand only once. Like-named read-outs stand apart in the source and are kept apart here. Blank lines part the entries; values can stand above or below the compound they belong to.

What was measured:
EGFR^WT = EGFR^WT (Homo sapiens, UniProt P00533); assay: EGFR^WT kinase inhibition; type: biochemical
EGFR^WT, sequence (P00533 25-1210): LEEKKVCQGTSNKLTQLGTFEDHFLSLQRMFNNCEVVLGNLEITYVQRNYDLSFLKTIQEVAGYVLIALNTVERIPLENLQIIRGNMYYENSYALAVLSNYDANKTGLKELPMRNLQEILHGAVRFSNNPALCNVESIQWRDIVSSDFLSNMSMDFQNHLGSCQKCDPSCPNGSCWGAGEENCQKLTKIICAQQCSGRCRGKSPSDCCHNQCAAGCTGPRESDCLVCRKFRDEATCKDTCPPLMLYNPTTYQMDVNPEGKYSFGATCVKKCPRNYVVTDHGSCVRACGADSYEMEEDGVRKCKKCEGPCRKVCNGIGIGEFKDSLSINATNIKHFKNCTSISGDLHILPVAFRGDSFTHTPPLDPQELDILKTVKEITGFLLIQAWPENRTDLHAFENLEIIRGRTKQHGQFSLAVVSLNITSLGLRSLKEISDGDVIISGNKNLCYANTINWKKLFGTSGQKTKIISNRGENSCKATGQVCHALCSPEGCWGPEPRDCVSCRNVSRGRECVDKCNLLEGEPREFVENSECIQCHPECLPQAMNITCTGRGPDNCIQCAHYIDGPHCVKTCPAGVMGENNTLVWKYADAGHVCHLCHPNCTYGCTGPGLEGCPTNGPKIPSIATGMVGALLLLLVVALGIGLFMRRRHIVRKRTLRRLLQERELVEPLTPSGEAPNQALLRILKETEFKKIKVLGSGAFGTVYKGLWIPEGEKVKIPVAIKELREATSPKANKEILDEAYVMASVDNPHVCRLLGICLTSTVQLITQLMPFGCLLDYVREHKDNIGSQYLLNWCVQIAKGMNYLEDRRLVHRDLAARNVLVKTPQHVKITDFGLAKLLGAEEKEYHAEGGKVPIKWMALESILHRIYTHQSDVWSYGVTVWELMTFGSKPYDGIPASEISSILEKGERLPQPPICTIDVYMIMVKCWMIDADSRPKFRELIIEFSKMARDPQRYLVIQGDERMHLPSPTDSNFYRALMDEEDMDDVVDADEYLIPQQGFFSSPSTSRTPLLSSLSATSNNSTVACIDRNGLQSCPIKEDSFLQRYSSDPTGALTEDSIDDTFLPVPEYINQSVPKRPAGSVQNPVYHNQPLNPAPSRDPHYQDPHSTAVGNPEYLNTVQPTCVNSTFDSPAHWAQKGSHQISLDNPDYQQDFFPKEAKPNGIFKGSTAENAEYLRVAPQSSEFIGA

MCF-7 = assay: MTT anti-proliferative assay, MCF-7; type: cell-based, human
A549 = assay: MTT anti-proliferative assay, A549; type: cell-based, human
EGFR^T790M = EGFR^T790M (Homo sapiens, UniProt P00533, T790M); assay: EGFR^T790M kinase inhibition; type: biochemical
EGFR^T790M, sequence (P00533 25-1210 T790M): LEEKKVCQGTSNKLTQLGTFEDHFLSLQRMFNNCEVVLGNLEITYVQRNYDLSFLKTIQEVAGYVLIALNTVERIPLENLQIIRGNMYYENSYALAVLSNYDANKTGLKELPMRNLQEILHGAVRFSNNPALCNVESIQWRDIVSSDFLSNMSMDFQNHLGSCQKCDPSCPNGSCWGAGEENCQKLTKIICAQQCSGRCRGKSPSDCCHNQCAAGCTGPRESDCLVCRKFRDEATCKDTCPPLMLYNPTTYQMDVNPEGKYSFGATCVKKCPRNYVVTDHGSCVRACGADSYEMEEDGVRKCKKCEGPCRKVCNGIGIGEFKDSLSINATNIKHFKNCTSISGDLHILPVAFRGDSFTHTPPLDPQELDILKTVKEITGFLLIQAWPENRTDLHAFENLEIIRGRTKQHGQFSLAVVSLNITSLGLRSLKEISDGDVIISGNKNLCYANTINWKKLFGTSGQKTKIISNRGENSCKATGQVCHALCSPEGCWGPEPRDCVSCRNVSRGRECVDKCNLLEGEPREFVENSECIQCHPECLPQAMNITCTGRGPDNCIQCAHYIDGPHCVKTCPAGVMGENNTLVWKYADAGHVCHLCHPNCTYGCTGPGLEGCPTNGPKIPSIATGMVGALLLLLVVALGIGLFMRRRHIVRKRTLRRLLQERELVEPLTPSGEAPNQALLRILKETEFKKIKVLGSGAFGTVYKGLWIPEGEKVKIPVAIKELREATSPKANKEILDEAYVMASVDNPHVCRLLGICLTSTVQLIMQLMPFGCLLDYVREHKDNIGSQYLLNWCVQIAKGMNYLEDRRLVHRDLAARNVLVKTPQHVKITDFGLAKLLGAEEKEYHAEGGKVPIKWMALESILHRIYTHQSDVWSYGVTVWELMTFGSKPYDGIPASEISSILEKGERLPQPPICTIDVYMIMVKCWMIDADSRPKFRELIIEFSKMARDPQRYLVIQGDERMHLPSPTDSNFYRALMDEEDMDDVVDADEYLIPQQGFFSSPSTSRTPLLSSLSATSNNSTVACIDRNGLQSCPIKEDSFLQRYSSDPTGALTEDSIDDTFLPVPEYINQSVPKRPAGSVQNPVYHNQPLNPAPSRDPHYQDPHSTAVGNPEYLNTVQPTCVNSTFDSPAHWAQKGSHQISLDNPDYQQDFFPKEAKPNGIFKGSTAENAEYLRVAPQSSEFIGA

BAX and Bcl-2 genes = assay: BAX and Bcl-2 gene expression by quantitative RT-PCR; type: cell-based, human; conditions: A549, 17.79 µM, 72 h
A549 cells [1] = assay: Cell cycle analysis by flow cytometry; type: cell-based, human; conditions: A549, 17.79 µM, 72 h
Method in brief: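 A549 cells were exposed to the test compound at 17.79 μM for 72 h, with untreated A549 cells as comparator. Cell-cycle distribution was read by flow cytometry as the percentage of the population in Sub-G1, G1, S and G2/M phases.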

A549 cells [2] = assay: Apoptosis analysis, Annexin-V/propidium iodide staining; type: cell-based, human; conditions: A549, 17.79 µM, 72 h
Method in brief: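 Annexin-V-FITC/propidium iodide double staining of A549 cells exposed to the test compound (17.79 μM, 72 h), analysed by flow cytometry.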

WI-38 = assay: Safety assay; conditions: for IC50: Homo sapiens, WI-38, read-out: Cell lines IC50 WI-38
[3] = Homo sapiens, MCF7, read-out: Cell lines IC50 MCF-7
[4] = Homo sapiens, A549, read-out: Cell lines IC50 A549

IC50 (EGFR^WT): 35.6 nM | IC50 (MCF-7; [3]): 21.4 µM | IC50 (A549; [4]): 17.5 µM
Compound: CC1CCc2c(sc3ncnc(Nc4ccc(S(N)(=O)=O)cc4)c23)C1 (centres unmarked) [5f, 4-((7-Methyl-5,6,7,8-tetrahydrobenzo[4,5]thieno[2,3-d]pyrimidin-4-yl)amino)benzene sulphonamide]

IC50 (EGFR^WT): 37.2 nM | IC50 (EGFR^T790M): 204 nM | IC50 (MCF-7; [3]): 22.7 µM | IC50 (A549; [4]): 17.8 µM
Compound: CC1CCc2c(sc3ncnc(Nc4ccccc4F)c23)C1 (centres unmarked) [5b, N-(2-Fluorophenyl)-7-methyl-5,6,7,8-tetrahydrobenzo[4,5]thieno[2,3-d]pyrimidin-4-amine]
BAX/Bcl-2 ratio (BAX and Bcl-2 genes; control set to 1): 8.3 fold change and 8.35 ± 1.09 fold change | Gene expression BAX (BAX and Bcl-2 genes; control set to 1): 3 fold change and 2.97 ± 0.14 fold change | Gene expression Bcl-2 (BAX and Bcl-2 genes; control set to 1): 0.37 ± 0.06 fold change | downregulation of the Bcl-2 gene (BAX and Bcl-2 genes; vs untreated cells): 3 fold | Cell cycle distribution % G2/M (A549 cells [1]): 38.61% and 38.61 ± 2.11 % | Cell cycle distribution %G1 (A549 cells [1]): 23.19% and 23.19 ± 2.18 % | Cell cycle distribution %S (A549 cells [1]): 37.66% and 37.66 ± 4.19 % | Cell cycle distribution %Sub-G1 (A549 cells [1]): 0.54% and 0.54 ± 0.09% | Apoptosis Early (right bottom) (A549 cells [2]): 17.84% and 17.84 ± 3.68% | Apoptosis Late (right top) (A549 cells [2]): 45.71% and 45.71 ± 5.77 % | Necrosis (left top) (A549 cells [2]): 2.12 ± 0.11 | Viable (left bottom) (A549 cells [2]): 34.33 ± 2.20 | IC50 (WI-38): 70.1 µM | times safer against WI-38 than erlotinib (WI-38; ratio of WI-38 IC50 values vs erlotinib): 2.5 fold

IC50 (MCF-7; read-out: Cell lines IC50 MCF-7, MTT, mean of three experiments): 26.6 µM | IC50 (A549; read-out: Cell lines IC50 A549, MTT, mean of three experiments): 21.2 µM
Compound: N-((7-Methyl-5,6,7,8-tetrahydro[1]benzothieno[2,3-d]pyrimidin-4-yl)methyl) aniline [compound 6]

IC50 (MCF-7; [3]): 29.2 µM | IC50 (A549; [4]): 19.9 µM
Compound: CC1CCc2c(sc3ncnc(Nc4ccccc4S(N)(=O)=O)c23)C1 (centres unmarked) [5e, 2-((7-Methyl-5,6,7,8-tetrahydrobenzo[4,5]thieno[2,3-d]pyrimidin-4-yl)amino)benzene sulphonamide]

Further lines, the compound ahead of its results:

Compound: CC1CCc2c(sc3ncnc(Nc4ccc(Cl)cc4)c23)C1 (centres unmarked) [5a, N-(4-Chlorophenyl)-7-methyl-5,6,7,8-tetrahydrobenzo[4,5]thieno[2,3-d]pyrimidin-4-amine]
IC50 (MCF-7; [3]): 29.3 µM | IC50 (A549; [4]): 20.6 µM

Compound: CC1CCc2c(sc3ncnc(NN)c23)C1 (centres unmarked) [7b, 4-Hydrazinyl-7-methyl-5,6,7,8-tetrahydro[1]benzothieno[2,3-d]pyrimidine]
IC50 (MCF-7; [3]): 23.7 µM | IC50 (A549; [4]): 18.4 µM

Compound: C#Cc1cccc(Nc2ncnc3cc(OCCOC)c(OCCOC)cc23)c1 [Erlotinib, reference compound]
IC50 (MCF-7; [3]): 14.3 µM | IC50 (WI-38): 28.5 µM | IC50 (A549; [4]): 4.18 µM

Compound: COc1ccc(Nc2ncnc3sc4c(c23)CCC(C)C4)cc1 (centres unmarked) [5c, N-(4-Methoxyphenyl)-7-methyl-5,6,7,8-tetrahydrobenzo[4,5]thieno[2,3-d]pyrimidin-4-amine]
IC50 (MCF-7; [3]): 30 µM | IC50 (A549; [4]): 27.1 µM

Compound: CC1CCc2c(sc3ncnc(NNC(N)=S)c23)C1 (centres unmarked) [7a, 2–(7-Methyl-5,6,7,8-tetrahydro[1]benzothieno[2,3-d]pyrimidin-4-yl)hydrazine carbothioamide]
IC50 (MCF-7; [3]): 35.7 µM | IC50 (A549; [4]): 28.7 µM

Compound: CC1CCc2c(sc3ncnc(Nc4ccc(N)cc4)c23)C1 (centres unmarked) [5d, N^1-(7-Methyl-5,6,7,8-tetrahydro[1]benzothieno[2,3-d]pyrimidin-4-yl)benzene-1,4-diamine]
IC50 (MCF-7; [3]): 35.5 µM | IC50 (A549; [4]): 34.8 µM
